Rows were chosen to be rich in hits. Some 2.9% of all compounds tested hit in one or more screens of this group.
HTR1A agonist: human 5-HT1a receptor agonists, primary screen, cell-based, CHO, Ga15 NFAT-bla reporter. 5-hydroxytryptamine receptor 1A (Homo sapiens), P08908. CHO 5-HT1a Ga15 NFAT-bla reporter, FRET ratio; 0% basal, 100% maximal reference agonist. activation, % at 10 µM. 65,000 tested, 0.56% active;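 active means activation above the screen-wide mean activation plus 3 SD, cut at about 19% in these data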;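 further: 0% = DMSO wells and 100% = 5-CT at EC100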
Target sequence (P08908 whole entry, looked up): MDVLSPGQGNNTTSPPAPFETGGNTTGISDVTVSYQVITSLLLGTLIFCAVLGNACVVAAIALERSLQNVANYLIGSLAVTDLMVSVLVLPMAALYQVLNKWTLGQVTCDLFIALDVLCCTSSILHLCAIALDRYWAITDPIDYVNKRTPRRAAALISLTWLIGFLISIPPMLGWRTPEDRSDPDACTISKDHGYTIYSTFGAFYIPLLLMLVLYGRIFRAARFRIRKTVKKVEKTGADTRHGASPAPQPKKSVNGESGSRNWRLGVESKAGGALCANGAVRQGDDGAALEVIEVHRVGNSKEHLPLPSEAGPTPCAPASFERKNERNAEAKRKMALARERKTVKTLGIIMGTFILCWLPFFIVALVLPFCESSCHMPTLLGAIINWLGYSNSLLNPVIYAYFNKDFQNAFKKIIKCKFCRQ
HEK293 NFkB inh: inhibitors of PMA/ionomycin-induced NF-kB reporter, primary screen, antigen receptor NF-kB inhibitor project, cell-based, HEK-293 luciferase reporter, luminescence. inhibition, % at 3 µM. 62,000 tested, 0.21% active. HEK-293 NF-kB luciferase reporter;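 active means inhibition above the mean of all tested compounds plus 3 SD, cut at about 40% in these data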;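 further: 0% = stimulated DMSO wells and 100% = 10 µM reference inhibitor 5653914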
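Timing: 1 h pretreatment, 16 h stimulation, 37 °C; system: HEK-293 cells with stable firefly luciferase reporter driven by four HIV NF-kB elements; doses: 3 µM once, 0.30% DMSO; measured by: luciferase luminescence; control set: DMSO and 10 µM reference inhibitor; repeats: single test; reagent: PMA plus ionomycin mix as NF-kB-activating stimulus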
HTR1E agonist: 5-HT1E receptor agonists, primary screen, cell-based, HTS; CHO 5-HT1E Ga15 NFAT-bla reporter, FRET; 0% DMSO wells, 100% control agonist wells; activation, % at 6 µM; 65,000 tested, 0.69% active; AID 574, 2007;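 active means activation above a set limit, the screen-wide mean activation plus 3 SD, cut at about 8.5% in these data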;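 further: 100% = positive control agonist at 1 µM giving full maximal response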
5HT1a antag: human 5-HT1a receptor antagonists, primary screen, cell-based, CHO, Ga15 NFAT-bla reporter; 62,000 tested, 0.68% active; AID 612, 2007; 5-hydroxytryptamine receptor 1A (Homo sapiens), P08908; CHO 5-HT1a Ga15 NFAT-bla reporter, antagonist mode; inhibition, % at 10 µM;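 active means inhibition above the mean of all tested compounds plus 3 SD, cut at about 43% in these data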;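 further: receptor stimulated by 5-CT agonist at 100 nM near EC80; beta-lactamase reporter measured by ratiometric fluorescence of a cleavable substrate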
SKBR3 24h inh: SK-BR-3 proliferation inhibitors, primary screen, cell-based, human, 24 h; SK-BR-3 viability, CellTiter-Glo ATP luminescence; active compounds read low; viability, % at 10 µM; 41,000 tested, 0.47% active;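 active means viability at or below the median of all test compounds minus 3 SD, in both replicates if run twice, cut at about 45% in these data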;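 further: 100% = median untreated cell wells and 0% = median positive control drug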
HTR1E antagonist: 5-HT1E receptor antagonists, primary screen, cell-based, HTS; 5-hydroxytryptamine receptor 1E (Homo sapiens), P28566; CHO 5-HT1E Ga15 NFAT-bla reporter, FRET, antagonist; inhibition, % at 6 µM; 65,000 tested, 0.99% active;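 active means inhibition above a set limit, the mean inhibition across every tested compound plus 3 SD, cut at about 29% in these data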;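 further: signal is the 460 over 535 nm emission ratio of beta-lactamase substrate; 0% = agonist plus DMSO wells and 100% = wells without agonist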
* hit, by the source's call; . = no result given.

SMILES | HTR1A agonist | HEK293 NFkB inh | HTR1E agonist | 5HT1a antag | SKBR3 24h inh | HTR1E antagonist
O=C(Nc1nnc(-c2ccccc2Cl)o1)c1ccco1 | 0 | -2 | 0 | 3 | 95 | -1
CCOC(=O)CSc1nnc(-c2nnc(SCC(=O)OCC)n2CC)n1CC | -1 | 6 | 7 | -10 | . | 4
O=S(=O)(Nc1ccc(N2CCOCC2)cc1)c1cccs1 | -2 | 14 | 10* | -10 | 89 | 6
CCN(CC)CCOC(=O)c1cccc(Br)c1 | 0 | 19 | 11* | 14 | 107 | 1
O=C(O)c1ccc(Cn2cc(Cl)cn2)cc1 | -2 | 14 | 2 | -5 | 111 | 5
CN(C)CCNC(=O)c1c(O)c2c([nH]c1=O)CCCC2 | -2 | 3 | 11* | -9 | . | -6
COc1cc(Cl)ccc1NC(=O)COc1ccccc1C(=O)N1CCN(c2ccc(O)cc2)CC1 | 1 | 9 | 0 | 5 | . | -8
COc1ccc(CCNC(=O)C2CCCN(Cc3nc(-c4ccccc4C)oc3C)C2)cc1OC (stereo not drawn) | 33* | -5 | 0 | -3 | . | -8
O=S1(=O)C=C(Sc2nc3ccccc3s2)c2ccccc21 | -4 | 46* | 0 | 98* | 22* | 106*
CCN(CC)c1ccc2c(C)c(CN3CCOCC3)c(=O)oc2c1 | 23* | -1 | 6 | -43 | 67 | -16
CCc1nc(N)c(C#N)c(-c2ccc(OC)c(OC)c2)c1C | 2 | 14 | 0 | 3 | 83 | 25
O=C1CC(c2ccc(Cl)c(Cl)c2)CC(O)=C1C=NCCN1CCNCC1 (stereo not drawn) | 2 | 10 | 0 | 17 | 85 | -10
Nc1nc(NC(=O)Cc2ccccc2)nn1-c1ccccc1 | 0 | . | 0 | . | 80 | -6
O=C1CCCN1CCCNc1ncnc2c1[nH]c1ccc(Cl)cc12 | 0 | 5 | 0 | -4 | 84 | 35*
CCOC(=O)N1CCC(Nc2c(N3CCN(c4cc(Cl)ccc4C)CC3)c(=O)c2=O)CC1 | 64* | 25 | 1 | -5 | . | 8
COc1ccc(CN2CCN(c3ccccn3)CC2)c(OC)c1 | 0 | 10 | 11* | 4 | . | -6
OCCN1CCN(CC(O)COc2ccc3c(c2)OCO3)CC1 (stereo not drawn) | 0 | -2 | 16* | -2 | . | -5
COc1ccc2[nH]c(O)c(NC(C)=O)c2c1 | -1 | 1 | 13* | -3 | 114 | 5
COc1ccc(C2=NOC(C(=O)NCc3ccc(F)cc3)C2)cc1 (stereo not drawn) | -2 | 12 | 0 | 40 | . | 56*
Cc1ccc(-n2c(CSc3nc(C)cc(C)n3)nnc2SCC(=O)N2CCCC2)cc1 | -1 | 5 | 1 | -4 | 101 | 3
CCC(=O)Nc1cc(C)c(NC(=O)c2ccco2)cn1 | 1 | 12 | 0 | 3 | 98 | 1
c1ccc(N2CCN(c3c4c(nc5ncnn35)CCC4)CC2)cc1 | 0 | 15 | 0 | -8 | . | 4
O=C(C1CCCN(Cc2ccccc2Br)C1)N1CCCCC1 (stereo not drawn) | -2 | 14 | 0 | 34 | 101 | 6
Clc1ccc(-n2nnnc2Sc2ncnc3sccc23)cc1 | -2 | -1 | 0 | 69* | . | 82*
COC(=O)Cc1c(C)c2ccc(OCC(=O)N3CCOCC3)cc2oc1=O | -1 | 9 | 0 | -4 | 92 | 1
SMILES | HTR1A agonist | HEK293 NFkB inh | HTR1E agonist | 5HT1a antag | SKBR3 24h inh | HTR1E antagonist
COC(=O)C1CCN(C(=O)C(C)Oc2ccc(Cl)cc2Cl)CC1 (stereo not drawn) | 90* | 17 | -2 | 24 | 96 | 3
COc1ccc(N2CCN(CCCNC(=O)c3cc4sccc4n3C)CC2)cc1 | -6 | 20 | 0 | 19 | . | -5
O=C(NC1CCCCCC1)C1C2C=CC3(CN(Cc4cccnc4)C(=O)C13)O2 (stereo not drawn) | -4 | 6 | 1 | -14 | . | -7
O=C(Nc1nc2ccccc2n1CCOc1ccccc1)c1ccco1 | 0 | -1 | 0 | 48* | . | 0
Cc1cc(N2CCOCC2)nc(NCc2ccccc2)n1 | -4 | 13 | 0 | 4 | 84 | 33*
COC(=O)c1ccc(NC(=O)CCN2CCN(c3ccccc3)CC2)cc1 | 2 | 4 | 0 | 44* | 96 | 4
CC1Cc2ccccc2N1C(=O)CSc1nnnn1Cc1ccccc1 (stereo not drawn) | -2 | -1 | -1 | 2 | 63 | 7
Cc1cc(C)n(C2=NS(=O)(=O)c3ccccc32)n1 | -2 | 3 | 0 | 0 | 100 | -5
CCOC(=O)N1CCC(N2Cc3cccc(C(=O)O)c3C2=O)CC1 | 83* | 7 | 0 | -2 | . | -6
C=CCn1c(=O)c2ccccc2n2c(SCc3csc(-c4ccccc4)n3)nnc12 | 4 | 11 | 0 | 6 | . | -1
Cc1ccc(N(CC2=NCCN2)c2cccc(O)c2)cc1 | . | 1 | -2 | . | 92 | 52*
O=S(=O)(Nc1cccc2cccnc12)c1ccc(S(=O)(=O)N2CCCC2)cc1 | -1 | 11 | -1 | 30 | 65 | 32*
COC(=O)C1=CN(CCCN2CCCC2=O)C=C(C(=O)OC)C1c1ccccc1C(F)(F)F | 25* | -4 | 6 | -21 | 88 | -1
CCOC(=O)c1ccc(CNC(=O)c2n[nH]c(=O)c3ccccc23)o1 | -3 | 9 | -2 | 9 | 95 | 13
Cc1cccc(-n2ncc3c(N(C)C4CCCCC4)ncnc32)c1 | -1 | 62* | 1 | 15 | . | 11
CCCc1nc(N)c(C#N)c(N)c1C#N | -2 | 9 | 0 | -9 | 78 | 29*
Cc1ccc(-n2nc3c([n+]2[O-])CCc2c-3no[n+]2[O-])cc1 | -5 | 15 | -2 | 73* | . | 74*
Cc1cc(C(=O)NCc2cccs2)c(C)o1 | 0 | 10 | 0 | -6 | 97 | -3
CCOC(=O)C1CCCN(C(=O)c2ccc3c(c2)NC(=O)C(N2CCOCC2)S3)C1 (stereo not drawn) | 1 | 6 | 0 | -10 | 75 | 6
O=C(Nc1nnc(C2CC2)o1)c1ccc(S(=O)(=O)N2CCCc3ccccc32)cc1 | -2 | -1 | 0 | 0 | . | 1

Assay outcomes from PubChem.
